Assay [1] concerns the target T1, KOR (Homo sapiens, UniProt P41145). Description: Competitive radioligand binding, KOR. As to conditions: ratio of Ki KOR / Ki MOR. The method in brief: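 Membranes from CHO cells stably expressing a single opioid receptor were incubated with test compound at various concentrations and either [3H]naloxone (MOR) or [3H]norBNI (KOR) for 1 h at 30 °C. Specific binding was the difference between binding without and with 10 µM naltrexone. IC50 came from linear regression of Hill plots, and Ki from Cheng-Prusoff. Selectivity is the KOR Ki/MOR Ki ratio, from three independent experiments.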

Assay [2] addresses T2, MOR (Mus musculus, UniProt P42866). The assay is described as follows: [35S]GTPγS-binding assay in low MOR-expressing CHO cell line. In kind it is biochemical. The method in brief:
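Low-MOR-expressing CHO cell material was incubated for 90 min at 30 °C with varying test compound or 3 µM DAMGO (full-agonist reference). Nonspecific binding used 10 µM unlabeled GTPγS. Reactions were stopped by GF/B vacuum filtration, and bound radioactivity was read by scintillation counting. Triplicates gave 3 independent determinations. EC50 and Emax came from nonlinear one-site fits.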
(GTPγS resists hydrolysis and so accumulates on activated G proteins.)

Assay [3] addresses T1, KOR. Description: [35S]GTPγS-binding assay in KOR-expressing CHO cell line. In kind it is biochemical. The method in brief: (§1)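 CHO-cell membranes expressing DOR or KOR (10 µg protein) were incubated for 90 min at 30 °C in assay buffer. The mix held 10 µM GDP, 0.1 nM [35S]GTPγS, and varying test compound or a 3 µM full-agonist reference (SNC80 for DOR, U50,488H for KOR). Nonspecific binding used 10 µM unlabeled GTPγS. Reactions were stopped by rapid vacuum filtration through glass-fibre filters, and bound radioactivity was read by liquid scintillation. Assays ran in triplicate, with 3 independent determinations. EC50 and Emax came from nonlinear one-site fits.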

The target in assay [4] is DOR (Homo sapiens, UniProt P41143). The assay is described as follows: [35S]GTPγS-binding assay in DOR-expressing CHO cell line. In kind it is biochemical. The method in brief: as §1
The subject of assay [5] is Swiss Webster mice. Description: Warm water tail immersion. The format is in vivo, mouse.
Assay [6] concerns circular muscle of the mouse colon. The format is cell-based. As to conditions: for Inhibition of morphine-induced contractions: 1 nM antagonist, distal or proximal colon, data not shown; for Antagonism of morphine effects: Figure 6A; for Contractions induced by compound alone: concentrations up to 30 μM, distal and proximal colon preparations.
Assay [7] relates to Swiss Webster mice. Description: Colonic bead expulsion assay. The format is in vivo, mouse.
Assay [8] relates to Swiss Webster mice. Description: Charcoal gavage intestinal motility assay. In kind it is in vivo, mouse.
The test system of assay [9] is Longitudinal Muscle Myenteric Plexus (LMMP) preparations from the guinea pig ileum. Description: Electrical field stimulated contractions in LMMP preparations. In kind it is cell-based. As to conditions: Figure 8A.
Assay [10] relates to Swiss Webster mice. Description: Acetic acid induced writhing assay. In kind it is in vivo, mouse. Background: In writhing tests, fewer writhes than in controls are read as antinociception.
Assay [11] concerns the target T2, MOR. To be noted: Emax relative to full agonist DAMGO (100%), ref 9b; cited from earlier work.
The target in assay [12] is T1, KOR. To be noted: ref 9b, cited from earlier work.
[13] abbreviates: Emax relative to full agonist U50,488H (100%).
The mark [14] stands for this setting: 10 nM antagonist, proximal colon, Figure 6C.
The mark [15] stands for this setting: 100 nM antagonist, distal colon, Figure 6B.

Where “and” joins values, the source holds several entries; their conditions need not be identical. Identical values can stand only once. Like-named read-outs stand apart in the source and are kept apart here.

What is called EC50 is the midpoint of the concentration-response curve.

On to “1-Benzyl-17-Cyclopropylmethyl-3,14β-dihydroxy-4,5α-epoxy-6β-[(4'-pyridyl)acetamido]morphinan [BNAP]”, for which the “Selectivity (κ/μ)” value in assay [1] is given as 4.6 (κ/μ). Further, the “% max of agonist” value is 14.6% and 14.6 ± 0.9% in assay [2] (Emax relative to full agonist DAMGO (100%)); 45.9 ± 1.7% in assay [3] (setting [13]); 9.2 ± 2.2% in assay [4] (Emax relative to full agonist SNC80 (100%)). Moreover, the EC50 in [2] ([35S]GTPγS binding) is 4.84 nM and 4.8 nM; in [3] ([35S]GTPγS binding), 2.9 ± 1.1 nM; in assay [4] ([35S]GTPγS binding), 108 ± 69 nM. The “Antinociceptive effect of compound alone” value in assay [5] (1.0 μg/5 μL ICV, compared to morphine alone, mice, Figure 4) was “did not produce significant antinociception”; in [5] (10 mg/kg s.c., mice, Figure 3), “did not produce significant antinociceptive effects”. Besides, the “Antagonism of morphine antinociception” value in assay [5] (10 mg/kg s.c., any morphine dose tested, mice, Figure 3) is on record as “did not significantly antagonize morphine antinociception”. Moreover, in [5] (ICV, increasing concentrations, mice, Figure 4), the “Reversal of morphine antinociception” value is “dose dependent reversal of morphine antinociception”. In addition, in assay [5] (ICV, mice, Figure 4), the “Dose giving complete reversal of morphine antinociception” value is 0.3 μg/5 μL. The “Inhibition of morphine-induced contractions” value in [6] was “neither NAP nor BNAP showed significant inhibition”. In addition, the “Antagonism of morphine effects” value in [6] (10 nM antagonist, distal colon) is given as “neither NAP nor BNAP showed significant antagonism”. In addition, the figures for the “Morphine pD2 in the presence of antagonist” value in assay [6] (setting [14]) and in assay [6] (setting [15]) were 5.9 and 5.2, respectively. Besides, the “Change of morphine pD2 on raising the antagonist concentration” value in assay [6] (100 nM versus 10 nM antagonist, proximal colon) is on record as “no further reduction of the morphine pD2”. For the same molecule, the “Contractions induced by compound alone” value in assay [6] is given as “Neither BNAP nor NAP alone at concentrations up to 30 μM induced contractions”. The Bead expulsion time in assay [7] (BNAP alone 10 mg/kg, mice (naive 17 min)) was found to be 43 min. The “Antagonism of morphine's effect on bead expulsion” value in assay [7] (given with morphine or 5 or 15 min before morphine) was “no significant antagonism of morphine's effects was observed”. Besides, the “Decrease of intestinal motility” value in [8] (charcoal gavage, mice, Figure 7B) was 1.5 fold. In addition, in [8] (mice), the “Reversal of morphine induced inhibition of intestinal motility” value was “unable to reverse morphine induced inhibition of intestinal motility”. In addition, the “pIC50 for inhibition of EFS contractions” value in [9] is reported as 7.86 ± 0.07. In [10] (mice with 5-day 75 mg morphine pellet, Figure 9B), the “Activity in hypernociceptive model of visceral pain” value is “active at three fold lower concentration”. Further, the Number of writhes result in [10] (s.c., naive mice, Figure 9A) is listed as “dose dependently reduced the number of writhes”.
Regarding `O=C(N[C@@H]1CC[C@@]2(O)[C@H]3Cc4ccc(O)c5c4[C@@]2(CCN3CC2CC2)[C@H]1O5)c1ccncc1` [NAP, 17-Cyclopropylmethyl-3,14beta-dihydroxy-4,5alpha-epoxy-6beta-(4'-pyridylcarboxamido)morphinan, reference compound], the “Inhibition of morphine-induced contractions” value in [6] is on record as “neither NAP nor BNAP showed significant inhibition”. For the same molecule, in [6] (10 nM antagonist, distal colon), the “Antagonism of morphine effects” value was “neither NAP nor BNAP showed significant antagonism”. For the same molecule, the entries for the “Morphine pD2 in the presence of antagonist” value in [6] (setting [14]) and in assay [6] (setting [15]) were 5.9 and 5.3, respectively. For the same molecule, in [6], the “Contractions induced by compound alone” value is listed as “Neither BNAP nor NAP alone at concentrations up to 30 μM induced contractions”. The “% max of agonist” value in assay [11] was 22.72 ± 0.84% and 22.7 ± 0.8%; in [12] (setting [13]), 45.5 ± 4.4%. The 50% effective concentration (EC50) in assay [12] ([35S]GTPγS binding) was 28.8 ± 14.4 nM.
On to `CN1CC[C@]23c4c5ccc(O)c4O[C@H]2[C@@H](O)C=C[C@H]3[C@H]1C5` [morphine, Morphine, reference compound], for which the Antinociception result in assay [5] (mouse, in vivo) is reported as “dose dependently induced antinociception”. Moreover, the Bead expulsion time in [7] (mouse, in vivo) is recorded as 75 min. Also, the “Decrease of intestinal motility” value in assay [8] (mouse, in vivo) is 3 fold.
For the molecule DAMGO [reference compound], the “pIC50 for inhibition of EFS contractions” value in assay [9] is given as 7.67 ± 0.03.

These data come from article PMC5125022 (ACS chemical neuroscience, 2016).
